{"source": "paper PMC12707352", "about": "(Angewandte Chemie (International Ed. in English), 2025)", "key": {"[1]": {"system": "RAW 264.7 murine macrophage‐like cells", "experiment": "EZ-Cytox cell viability assay with RSL3 co-treatment", "assay_type": "cell-based", "details": "RSL3 1 µM + DMSO, 24 h, EZ-Cytox (WST), n = 3", "procedure,_shortened": "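RAW 264.7 murine macrophage-like cells were co-treated for 24 h with RSL3 (1 µM) plus test compound. The screen used 10 µM, and dose-response used 0.3–20 µM on a log scale. Viability was read by EZ-Cytox and normalized to DMSO. Mean ± SD, n = 3.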"}, "HeLa cells": {"system": "HeLa cells", "experiment": "Lipid peroxidation, fluorescence imaging with BODIPY 665/676", "assay_type": "cell-based, human", "details": "RSL3 1 µM, 3 h, BODIPY 665/676 imaging", "procedure,_shortened": "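HeLa cells were treated for 3 h with DMSO, test compound (40 µM), RSL3 (1 µM) or both. They were then stained for 0.5 h with Hoechst 33342 (2 µg/ml) and BODIPY 665/676 (5 µM). Cells were imaged by fluorescence, and BODIPY intensity was quantified relative to DMSO-treated cells. Mean ± SD, n = 21; one-way ANOVA.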"}, "RAW 264.7 cells [2]": {"system": "RAW 264.7 cells", "experiment": "Lipid peroxidation, flow cytometry with BODIPY 665/676", "assay_type": "cell-based, murine", "details": "RSL3 1 µM, 4 h, BODIPY 665/676 flow cytometry", "procedure,_shortened": "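RAW 264.7 cells were treated for 4 h with DMSO, RSL3 (1 µM) or test compound plus RSL3. They were then stained with BODIPY 665/676 for 0.5 h. Mean fluorescence intensity was read by flow cytometry. Mean ± SD, n = 3; one-way ANOVA.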"}, "RAW 264.7 cells [3]": {"system": "RAW 264.7 cells", "details": "read-out: EC50 (ferroptosis inhibition); in RAW 264.7 cells; cited from earlier work"}, "[4]": {"details": "macrocyclic analog of crizotinib; cited from earlier work"}}}
{"molecule": "COC(=O)c1ccc([C@H]2c3[nH]c4ccccc4c3C[C@H](C(=O)OC)N2C(=O)CCl)cc1", "note": "[RSL3, RAS‐selective lethal 3]", "values": [{"measurement": "Cell viability with RSL3 alone", "setting": "[1]", "value": 18, "unit": "%"}, {"measurement": "Lipid peroxide level (imaging), RSL3 alone", "setting": "HeLa cells", "value": "markedly increased lipid peroxide levels"}, {"measurement": "Lipid peroxide level (flow cytometry), RSL3 alone", "setting": "RAW 264.7 cells [2]", "value": "markedly increased lipid peroxide levels"}]}
{"molecule": "CCOC(=O)c1ccc(NC2CCCCC2)c(N)c1", "note": "[ferrostatin‐1]", "values": [{"measurement": "EC50", "setting": "RAW 264.7 cells [3]", "value": "40 ± 4", "unit": "nM"}]}
{"molecule": "C[C@H]1Oc2cc(cnc2N)-c2c(nn(C)c2C#N)CN(C)C(=O)c2ccc(F)cc21", "note": "[lorlatinib]", "values": [{"measurement": "Potency increase through macrocyclization", "setting": "[4]", "value": "~80", "unit": "fold"}]}
